Experiment [1] is described as follows: Her2 expression decrease, cell viability multiplex – SKBR3 breast tumor cells, AlphaScreen, ATP viability, primary screen (AID 461;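 active means Her2 level under about 52% in both replicate screens, with viability over 70% of control, limit read from the data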;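 on Her2 level: lower value means less Her2 protein in the cells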;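 on viability: percent of carrier control wells set as 100% viability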). The settings on record: SKBR3 Her2 protein level, 18-24 h, measured here: SKBR3 viability, ATP luminescence, at 10 µM.
Experiment [2] addresses Receptor tyrosine-protein kinase erbB-2 (Homo sapiens) (UniProt P04626). The experiment is described as above. The settings on record: 18-24 h, at 10 µM, stronger effect = lower value.
Experiment [3] in a line: reduced viability of SK-BR-3 breast cancer cells – cell-based, 24 h, human, pilot screen (AID 572;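 active means viability at or below 10% of carrier control in both of two separate runs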;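 further: compound exposure lasted between 18 and 24 h rather than exactly 24 h; 100% = carrier-treated control wells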). The settings on record: SK-BR-3 viability, CellTiter-Glo luminescence, at 10 µM, stronger effect = lower value. In general terms: ATP-based viability assays read luminescence as a measure of living cells.
Experiment [4] in a line: HUVEC growth inhibition – cell-based, human, primary screen (AID 575;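 active means viability at or below 30% in both replicate assays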;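 further: 100% = median of untreated cell wells with 0.1% DMSO on each plate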). To be noted: HUVEC proliferation, CellTiter-Glo luminescence, 72 h; at 10 µM; stronger effect = lower value. The method, boiled down:
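Assay system: primary human umbilical vein endothelial cells / Buffer or medium: endothelial basal medium with 2% FBS plus growth supplements / Compound dosing: one dose, 10 µM final, 0.1% DMSO / Timing: 72 h treatment at 37 °C / Signal: CTG luminescence / Benchmarks: 32 DMSO-only cell-control wells (high), 32 MePR drug-control wells (low) per plate / Plate: collagen-coated 384-well format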

Experiment [5] can be described thus: H69AR cell proliferation blockers – human, duplicate replicates, primary screen (AID 580;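 active means viability at or under a set limit in both replicates, limit being median viability minus 3 SD, cut at about 48% in these data, passing the limit was not always enough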;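 further: 100% = mean luminescence of untreated wells and 0% = no signal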). To be noted: H69AR lung tumor cells viability, ATP luminescence, 72 h; at 10 µM; stronger effect = lower value.
A short description of experiment [6]: MRP1 drug-resistance reversers in H69AR cells – cell-based, doxorubicin co-treatment, pilot screen (AID 601). The settings on record: CellTiter-Glo, 72 h, at 10 µM; for differential viability (reversal): stronger effect = higher value.
The nature of experiment [7]: yeast transport mutant growth inhibition pilot in 384-well plates, post-Golgi transport modulator project (AID 636; in the data active means inhibition above about 31%). To be noted: absorbance 615 nm, about 18 h, stronger effect = higher value.
Experiment [8] can be described thus: growth suppression of yeast trafficking mutant, preliminary HTS, modulators of trafficking downstream of Golgi apparatus project, 1536-format plate, OD 615 nm (AID 637; in the data active means inhibition above about 30%). The settings on record: yeast transport mutant growth, absorbance 615 nm, 18 h; stronger effect = higher value.
Setting [9] is: H69AR cells + 2 uM doxorubicin, measured here: viability with 2 uM doxorubicin, stronger effect = lower value.
The mark [10] stands for this setting: H69AR cells, compound alone cytotoxicity.

Data on 14 molecules can be found in PubChem BioAssay.

Activity calls are given as the source filed them.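 How the source made its calls, unless noted: active means viability loss from added drug above about 55%, and viability with drug at most 40%, in both replicates (limit read from the data, passing the limit was not always enough); inconclusive means both conditions met in only one replicate; inactive means neither replicate meets both conditions.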

Chain of Receptor tyrosine-protein kinase erbB-2 (Homo sapiens) (P04626 whole entry, looked up): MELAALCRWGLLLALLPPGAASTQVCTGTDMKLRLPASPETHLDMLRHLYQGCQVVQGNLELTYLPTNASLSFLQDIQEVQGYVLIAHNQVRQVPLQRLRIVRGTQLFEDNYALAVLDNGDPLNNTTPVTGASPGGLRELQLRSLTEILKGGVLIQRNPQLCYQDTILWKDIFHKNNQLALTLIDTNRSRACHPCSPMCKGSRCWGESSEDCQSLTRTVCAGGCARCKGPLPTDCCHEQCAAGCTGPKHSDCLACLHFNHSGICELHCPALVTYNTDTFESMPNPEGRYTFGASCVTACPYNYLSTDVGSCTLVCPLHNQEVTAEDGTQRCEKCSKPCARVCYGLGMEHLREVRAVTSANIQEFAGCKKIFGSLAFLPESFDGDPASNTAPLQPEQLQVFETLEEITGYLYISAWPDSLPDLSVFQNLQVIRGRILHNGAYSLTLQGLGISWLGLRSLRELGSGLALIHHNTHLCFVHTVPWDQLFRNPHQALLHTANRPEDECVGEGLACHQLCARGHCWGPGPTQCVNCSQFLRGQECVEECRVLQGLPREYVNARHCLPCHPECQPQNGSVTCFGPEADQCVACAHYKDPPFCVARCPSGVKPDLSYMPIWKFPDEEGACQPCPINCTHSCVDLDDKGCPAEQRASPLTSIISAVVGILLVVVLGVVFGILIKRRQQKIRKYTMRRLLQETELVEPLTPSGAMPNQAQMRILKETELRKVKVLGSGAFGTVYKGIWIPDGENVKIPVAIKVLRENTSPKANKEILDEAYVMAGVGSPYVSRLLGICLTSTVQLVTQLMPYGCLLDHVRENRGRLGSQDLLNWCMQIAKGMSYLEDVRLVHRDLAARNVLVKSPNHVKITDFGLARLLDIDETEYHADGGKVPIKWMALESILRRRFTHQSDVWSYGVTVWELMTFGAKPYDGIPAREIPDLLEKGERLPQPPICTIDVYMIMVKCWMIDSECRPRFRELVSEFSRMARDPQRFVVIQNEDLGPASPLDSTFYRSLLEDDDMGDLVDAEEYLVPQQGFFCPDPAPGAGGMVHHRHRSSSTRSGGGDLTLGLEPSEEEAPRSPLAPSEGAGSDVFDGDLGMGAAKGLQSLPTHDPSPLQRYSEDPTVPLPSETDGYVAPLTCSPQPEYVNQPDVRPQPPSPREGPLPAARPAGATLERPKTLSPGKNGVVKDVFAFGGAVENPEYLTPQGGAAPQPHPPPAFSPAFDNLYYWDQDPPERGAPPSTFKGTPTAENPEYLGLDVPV

A word on the viability: it is a read-out of living cells in per cent, often relative to untreated cells. Usually inhibition stands for the relative decrease from the control value, in per cent. `Nc1nc(N)nc(-c2ccccc2)n1`: the viability in experiment [1] is 97.5%; in experiment [3], 97.5% (inactive); in experiment [4], 107% (inactive); in experiment [5], 99.8% (inactive); in experiment [6] (setting [9]), 95.4%; in experiment [6] (setting [10]), 99.8%. The Her2 level in experiment [2] was 106% (inactive). Moreover, the differential viability (reversal) in experiment [6] (H69AR cells + 2 uM doxorubicin) was 4.35% (inactive). Besides, the results for the inhibition in experiment [7] and in experiment [8] were -1.05% (inactive) and -0.16% (inactive), respectively.

With `O=C(Nc1ccccc1C(=O)NCC1CCCO1)c1ccco1` (stereo not given), the viability in experiment [1] is 110%; in experiment [3], 110% (inactive); in experiment [4] it was 97.9% (inactive); in experiment [5], 98.7% (inactive); in experiment [6] (setting [9]), 100%; in experiment [6] (setting [10]) it was 98.7%. Further, in experiment [2], the Her2 level was 89% (inactive). Also, the differential viability (reversal) in experiment [6] (H69AR cells + 2 uM doxorubicin) is -1.63% (inactive). Moreover, the inhibition is -1.71% (inactive) in experiment [7] and -5.71% (inactive) in experiment [8].

For `COCC(=O)Nc1sc2c(c1C(=O)OC)C(C(=O)OC)CC2` (stereo not given), the viability was 75.5% in experiment [1]; 75.5% (inactive) in experiment [3]; 84.6% (inactive) in experiment [4]; 101% (inactive) in experiment [5]; 88.6% in experiment [6] (setting [9]); 101% in experiment [6] (setting [10]). For the same molecule, the Her2 level in experiment [2] was 108% (inactive). In addition, the differential viability (reversal) in experiment [6] (H69AR cells + 2 uM doxorubicin) was 12.5% (inactive). Besides, the inhibition is 3.16% (inactive) in experiment [7] and 11.4% (inactive) in experiment [8].

For the molecule `O=C(Cc1cccs1)Nc1ccccc1C(=O)O`, the viability in experiment [1] is 109%; in experiment [3], 109% (inactive); in experiment [4], 87.5% (inactive); in experiment [5] it was 103% (inactive); in experiment [6] (setting [9]), 97.2%; in experiment [6] (setting [10]), 103%. In experiment [2], the Her2 level was 96.5% (inactive). Moreover, in experiment [6] (H69AR cells + 2 uM doxorubicin), the differential viability (reversal) was 5.91% (inactive). Also, the figures for the inhibition in experiment [7] and in experiment [8] were -4.67% (inactive) and 5.16% (inactive), respectively.

For `COc1cc(OC)c(C(=O)Nc2ccc(N(C)C)cc2)cc1OC`, the viability in experiment [1] is 111%; in experiment [3], 111% (inactive); in experiment [4] it was 103% (inactive); in experiment [5], 89% (inactive); in experiment [6] (setting [9]), 93.4%; in experiment [6] (setting [10]) it was 89%. For the same molecule, the Her2 level in experiment [2] was 84.5% (inactive). In experiment [6] (H69AR cells + 2 uM doxorubicin), the differential viability (reversal) is -4.37% (inactive). Moreover, the inhibition in experiment [7] is -1.84% (inactive); in experiment [8], -1.9% (inactive).

Turning to `Cc1cc(NC(=O)CSc2nnc(COc3cccc(C)c3C)n2Cc2ccco2)no1`, the viability in experiment [1] was 102%; in experiment [3], 102% (inactive); in experiment [4], 97.5% (inactive); in experiment [5] it was 104% (inactive); in experiment [6] (setting [9]), 85%; in experiment [6] (setting [10]) it was 104%. The Her2 level in experiment [2] was 94% (inactive). In experiment [6] (H69AR cells + 2 uM doxorubicin), the differential viability (reversal) was 19.5% (inactive). For the same molecule, the inhibition in experiment [7] is -4.59% (inactive); in experiment [8] it was -0.79% (inactive).

Consider `CC1(C)Cc2cccc(OCC(O)CN3CCN(c4ccccn4)CC3)c2O1` (stereo not given), for which the viability in experiment [1] is 84%; in experiment [3] it was 84% (inactive); in experiment [4], 86.1% (inactive); in experiment [5] it was 70.3% (inactive); in experiment [6] (setting [9]), 88%; in experiment [6] (setting [10]), 70.3%. Besides, in experiment [2], the Her2 level was 94% (inactive). In experiment [6] (H69AR cells + 2 uM doxorubicin), the differential viability (reversal) is -17.7% (inactive). In addition, the inhibition in experiment [7] was -3.38% (inactive); in experiment [8], -7.3% (inactive).

On to `Oc1cnc2ccccc2c1CN1CCOCC1`, for which the viability in experiment [1] was 98.5%; in experiment [3] it was 98.5% (inactive); in experiment [4], 113% (inactive); in experiment [5], 101% (inactive); in experiment [6] (setting [9]), 104%; in experiment [6] (setting [10]), 101%. For the same molecule, the Her2 level in experiment [2] was 92% (inactive). Moreover, the differential viability (reversal) in experiment [6] (H69AR cells + 2 uM doxorubicin) was -2.39% (inactive). Besides, the inhibition in experiment [7] is -3.16% (inactive); in experiment [8] it was -0.16% (inactive).

In the case of `C=CCN1C(=O)C2(C(C#N)=C(N)Oc3n[nH]c(CCC)c32)c2ccccc21` (stereo not given), the viability in experiment [1] was 108%; in experiment [3], 108% (inactive); in experiment [4], 100% (inactive); in experiment [5], 87.8% (inactive); in experiment [6] (setting [9]), 84.8%; in experiment [6] (setting [10]), 87.8%. Further, the Her2 level in experiment [2] was 103% (inactive). In experiment [6] (H69AR cells + 2 uM doxorubicin), the differential viability (reversal) is 2.95% (inactive). In addition, the inhibition in experiment [7] was -4.55% (inactive); in experiment [8], 0% (inactive).

As for `Cc1cc(C(F)F)n2nc(C(=O)Nc3ccc(S(=O)(=O)N4CCCCCC4)cc3)nc2n1`, the viability in experiment [1] is 74%; in experiment [3] it was 74% (inactive); in experiment [4], 83.4% (inactive); in experiment [5], 83.3% (inactive); in experiment [6] (setting [9]), 84.9%; in experiment [6] (setting [10]) it was 83.3%. The Her2 level in experiment [2] is 73.5% (inactive). Further, the differential viability (reversal) in experiment [6] (H69AR cells + 2 uM doxorubicin) is -1.62% (inactive). The inhibition is -3.87% (inactive) in experiment [7] and 22.9% (inactive) in experiment [8].

In the case of `Cn1c2ccc(F)cc2c2ncn(CCN3CCOCC3)c(=O)c21`, the viability was 88.5% in experiment [1]; 88.5% (inactive) in experiment [3]; 98.6% (inactive) in experiment [4]; 97.4% (inactive) in experiment [5]; 90.4% in experiment [6] (setting [9]); 97.4% in experiment [6] (setting [10]). Besides, in experiment [2], the Her2 level was 82.5% (inactive). Further, the differential viability (reversal) in experiment [6] (H69AR cells + 2 uM doxorubicin) is 6.95% (inactive). For the same molecule, the inhibition in experiment [7] was -6% (inactive); in experiment [8] it was -3.02% (inactive).

On to `O=S(=O)(NC1CCCC1)c1ccc(S(=O)(=O)N2CCc3ccccc32)cc1`, for which the viability in experiment [1] was 99.5%; in experiment [3], 99.5% (inactive); in experiment [4] it was 66.1% (inactive); in experiment [5], 71.5% (inactive); in experiment [6] (setting [9]), 69.6%; in experiment [6] (setting [10]), 71.5%. The Her2 level in experiment [2] is 94.5% (inactive). Besides, in experiment [6] (H69AR cells + 2 uM doxorubicin), the differential viability (reversal) was 1.97% (inactive). Moreover, the inhibition in experiment [7] was -4.94% (inactive); in experiment [8], -12.4% (inactive).

For the molecule `Cc1nc(N2CCOCC2)[nH]c(=O)c1CCC(C)C`, the viability in experiment [1] was 120%; in experiment [3], 120% (inactive); in experiment [4] it was 87.7% (inactive); in experiment [5] it was 91.9% (inactive); in experiment [6] (setting [9]), 91%; in experiment [6] (setting [10]), 91.9%. The Her2 level in experiment [2] was 82% (inactive). In addition, the differential viability (reversal) in experiment [6] (H69AR cells + 2 uM doxorubicin) was 0.88% (inactive). Besides, the values for the inhibition in experiment [7] and in experiment [8] were -1.58% (inactive) and 1.11% (inactive), respectively.

Turning to `COC(=O)c1ccc(NC(=O)CN2C(=O)CSC2=O)cc1`, the viability in experiment [1] is 104%; in experiment [3], 104% (inactive); in experiment [4] it was 90.1% (inactive); in experiment [5], 106% (inactive); in experiment [6] (setting [9]), 94.4%; in experiment [6] (setting [10]), 106%. Further, the Her2 level in experiment [2] is 93% (inactive). Moreover, the differential viability (reversal) in experiment [6] (H69AR cells + 2 uM doxorubicin) was 12% (inactive). The inhibition in experiment [7] is -4.67% (inactive); in experiment [8], 2.3% (inactive).
